Results as given in ChEMBL document CHEMBL1122630, “Inhibitors of inosinic acid dehydrogenase. 2-Substituted inosinic acids” (J Med Chem, 1984).

biological target: T1, Inosine-5'-monophosphate dehydrogenase (Escherichia coli K-12, UniProt P0ADG7); test: Ability to inhibit Inosine-5'-monophosphate dehydrogenase isolated from Escherichia coli; conditions: read-out: I50
T1 sequence (P0ADG7 whole entry): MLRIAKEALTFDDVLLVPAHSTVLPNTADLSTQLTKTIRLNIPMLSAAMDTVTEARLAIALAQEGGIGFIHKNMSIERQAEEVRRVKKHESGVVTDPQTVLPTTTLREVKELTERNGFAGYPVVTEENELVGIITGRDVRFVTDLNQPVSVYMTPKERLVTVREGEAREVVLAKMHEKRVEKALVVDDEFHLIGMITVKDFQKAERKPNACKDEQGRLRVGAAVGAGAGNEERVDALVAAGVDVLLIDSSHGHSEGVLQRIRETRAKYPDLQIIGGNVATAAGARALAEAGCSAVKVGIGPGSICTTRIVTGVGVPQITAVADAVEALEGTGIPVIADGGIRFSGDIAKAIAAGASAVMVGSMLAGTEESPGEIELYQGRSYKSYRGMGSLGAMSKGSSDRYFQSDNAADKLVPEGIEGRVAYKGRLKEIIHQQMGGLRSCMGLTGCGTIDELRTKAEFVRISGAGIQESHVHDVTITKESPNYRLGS
Procedure, shortened: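 Crude E. coli IMP dehydrogenase (0–40% ammonium sulfate precipitate) in 0.05 M Tris pH 8.5 with 33.4 mM KCl, 1.5 mM glutathione, 0.8 mM NAD+ and 0.002 unit enzyme, run at 25 °C. NADH rise at 340 nm gave initial rates. I50 was read graphically at 50 µM IMP, with inhibitor levels bracketing 50%; duplicates agreed within 20%. Ki came from a competitive-equation fit over 10–75 µM IMP.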

Row | SMILES | IC50
1 | CCCCCCCc1nc(O)c2ncn(C3O[C@@H](COP(=O)(O)O)[C@H](O)[C@@H]3O)c2n1 (some centres undefined) | 270 µM
2 | O=[N+]([O-])c1cc(CSc2nc(O)c3ncn(C4O[C@@H](COP(=O)(O)O)[C@H](O)[C@@H]4O)c3n2)cc([N+](=O)[O-])c1 (some centres undefined) | 85 µM
3 | CCCCCCCCCc1nc(O)c2ncn(C3O[C@@H](COP(=O)(O)O)[C@H](O)[C@@H]3O)c2n1 (some centres undefined) | 160 µM
4 | CCCCCCc1nc(O)c2ncn(C3O[C@@H](COP(=O)(O)O)[C@H](O)[C@@H]3O)c2n1 (some centres undefined) | 580 µM
5 | COc1ccc(-c2nc(O)c3ncn(C4O[C@@H](COP(=O)(O)O)[C@H](O)[C@@H]4O)c3n2)cc1 (some centres undefined) | 810 µM
6 | O=P(O)(O)OC[C@@H]1OC(n2cnc3c(O)nc(Cc4ccccc4)nc32)[C@@H](O)[C@H]1O (some centres undefined) | 770 µM
7 | O=P(O)(O)OC[C@@H]1OC(n2cnc3c(O)nc(Cc4cccnc4)nc32)[C@@H](O)[C@H]1O (some centres undefined) | 430 µM
8 | O=P(O)(O)OC[C@@H]1OC(n2cnc3c(O)nc(-c4ccccc4)nc32)[C@@H](O)[C@H]1O (some centres undefined) | > 1000 µM
9 | O=P(O)(O)OC[C@@H]1OC(n2cnc3c(O)nc(SCc4ccccc4Cl)nc32)[C@@H](O)[C@H]1O (some centres undefined) | 72 µM
10 | O=[N+]([O-])c1cccc(CSc2nc(O)c3ncn(C4O[C@@H](COP(=O)(O)O)[C@H](O)[C@@H]4O)c3n2)c1 (some centres undefined) | 33 µM
11 | CCCCCCCCc1nc(O)c2ncn(C3O[C@@H](COP(=O)(O)O)[C@H](O)[C@@H]3O)c2n1 (some centres undefined) | 680 µM
12 | CCCCCCCCCCc1nc(O)c2ncn(C3O[C@@H](COP(=O)(O)O)[C@H](O)[C@@H]3O)c2n1 (some centres undefined) | 150 µM
13 | O=P(O)(O)OC[C@@H]1OC(n2cnc3c(O)nc(-c4cccnc4)nc32)[C@@H](O)[C@H]1O (some centres undefined) | > 1000 µM
14 | O=P(O)(O)OC[C@@H]1OC(n2cnc3c(O)nc(/C=C/c4ccccc4)nc32)[C@@H](O)[C@H]1O (some centres undefined) | 69 µM
15 | O=[N+]([O-])c1ccc(CSc2nc(O)c3ncn(C4O[C@@H](COP(=O)(O)O)[C@H](O)[C@@H]4O)c3n2)cc1 (some centres undefined) | 56 µM

biological target: IMP dehydrogenase (Escherichia coli); test: Ability to inhibit Inosine-5'-monophosphate dehydrogenase isolated from Escherichia coli; conditions: not given

Row | SMILES | Ki
16 | CCCc1nc(O)c2ncn(C3O[C@@H](COP(=O)(O)O)[C@H](O)[C@@H]3O)c2n1 (some centres undefined) | 190 µM
17 | COc1nc(O)c2ncn(C3O[C@@H](COP(=O)(O)O)[C@H](O)[C@@H]3O)c2n1 (some centres undefined) | 46 µM
18 | Cc1nc(O)c2ncn(C3O[C@@H](COP(=O)(O)O)[C@H](O)[C@@H]3O)c2n1 (some centres undefined) | 600 µM
19 | O=P(O)(O)OC[C@@H]1OC(n2cnc3c(O)nc(Cl)nc32)[C@@H](O)[C@H]1O (some centres undefined) | 120 µM
